ChEMBL document CHEMBL1152173, “Synthesis and in vitro evaluation of the antifungal activities of dihydropyrimidinones” (2008)
Values after ≈ are worked out from the molar mass of the structure shown. Active and inactive are the calls of the source. The rule behind the calls is not given here.

Tests used:
Aspergillus niger [1] = assay: Antifungal activity against Aspergillus niger assessed as radial growth at 7% after 48 hrs by poison food technique of Flack relative to control; assay type: functional
Aspergillus niger [2] = assay: Antifungal activity against Aspergillus niger assessed as radial growth at 3% after 48 hrs by poison food technique of Flack relative to control; assay type: functional
Trichoderma hamatum [3] = assay: Antifungal activity against Trichoderma hamatum assessed as radial growth at 0.5% after 24 hrs by poison food technique of Flack relative to control; assay type: functional
Aspergillus niger [4] = assay: Antifungal activity against Aspergillus niger assessed as radial growth at 1% after 24 hrs by poison food technique of Flack relative to control; assay type: functional
Trichoderma hamatum [5] = assay: Antifungal activity against Trichoderma hamatum assessed as radial growth at 7% after 48 hrs by poison food technique of Flack relative to control; assay type: functional
Method in brief: (§1)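 Acetone stock added to molten sterilized PDA to final 0.5–7%, plated in 90 mm dishes with compound-free plates as control. Each plate was inoculated with a 9 mm disc from a 4-day-old culture, incubated at 25 ± 1 °C, and colony diameter measured at 24 h intervals. % inhibition = (control − treatment)/control × 100; three replicates averaged.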

Trichoderma koningii [6] = assay: Antifungal activity against Trichoderma koningii assessed as radial growth at 1% after 72 hrs by poison food technique of Flack relative to control; assay type: functional; method in brief: as §1
Trichoderma hamatum [7] = assay: Antifungal activity against Trichoderma hamatum assessed as radial growth at 7% after 24 hrs by poison food technique of Flack relative to control; assay type: functional; method in brief: as §1
Trichoderma hamatum [8] = assay: Antifungal activity against Trichoderma hamatum assessed as radial growth at 1% after 72 hrs by poison food technique of Flack relative to control; assay type: functional
Trichoderma koningii [9] = assay: Antifungal activity against Trichoderma koningii; assay type: functional
Trichoderma hamatum [10] = assay: Antifungal activity against Trichoderma hamatum assessed as radial growth at 3% after 72 hrs by poison food technique of Flack relative to control; assay type: functional
Trichoderma hamatum [11] = assay: Antifungal activity against Trichoderma hamatum assessed as radial growth at 3% after 48 hrs by poison food technique of Flack relative to control; assay type: functional
Trichoderma koningii [12] = assay: Antifungal activity against Trichoderma koningii assessed as radial growth at 0.5% after 48 hrs by poison food technique of Flack relative to control; assay type: functional; method in brief: as §1
Trichoderma koningii [13] = assay: Antifungal activity against Trichoderma koningii assessed as radial growth at 0.5% after 72 hrs by poison food technique of Flack relative to control; assay type: functional; method in brief: as §1
Aspergillus niger [14] = assay: Antifungal activity against Aspergillus niger assessed as radial growth at 1% after 48 hrs by poison food technique of Flack relative to control; assay type: functional
Aspergillus niger [15] = assay: Antifungal activity against Aspergillus niger assessed as radial growth at 5% after 72 hrs by poison food technique of Flack relative to control; assay type: functional
Trichoderma hamatum [16] = assay: Antifungal activity against Trichoderma hamatum assessed as radial growth at 3% after 24 hrs by poison food technique of Flack relative to control; assay type: functional
Trichoderma koningii [17] = assay: Antifungal activity against Trichoderma koningii assessed as radial growth at 3% after 72 hrs by poison food technique of Flack relative to control; assay type: functional; method in brief: as §1
Aspergillus niger [18] = assay: Antifungal activity against Aspergillus niger assessed as radial growth at 7% after 72 hrs by poison food technique of Flack relative to control; assay type: functional
Trichoderma koningii [19] = assay: Antifungal activity against Trichoderma koningii assessed as radial growth at 7% after 48 hrs by poison food technique of Flack relative to control; assay type: functional; method in brief: as §1
Trichoderma hamatum [20] = assay: Antifungal activity against Trichoderma hamatum assessed as radial growth at 1% after 24 hrs by poison food technique of Flack relative to control; assay type: functional
Aspergillus niger [21] = assay: Antifungal activity against Aspergillus niger assessed as radial growth at 0.5% after 24 hrs by poison food technique of Flack relative to control; assay type: functional
Aspergillus niger [22] = assay: Antifungal activity against Aspergillus niger assessed as radial growth at 5% after 48 hrs by poison food technique of Flack relative to control; assay type: functional
Trichoderma hamatum [23] = assay: Antifungal activity against Trichoderma hamatum assessed as radial growth at 7% after 24 hrs by poison food technique of Flack; assay type: functional, organism-based
Method in brief: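 Poisoned-food method: acetone stock mixed into molten sterilized potato dextrose agar to final 0.5, 1, 3, 5 or 7%, poured into 90 mm plates. Plates were inoculated with a 9 mm mycelial disc from a 4-day-old pure culture and incubated at 25 ± 1 °C. Colony diameter (mm) was read every 24 h; mean of three replicates.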

Aspergillus niger [24] = assay: Antifungal activity against Aspergillus niger assessed as radial growth at 3% after 24 hrs by poison food technique of Flack relative to control; assay type: functional
Trichoderma koningii [25] = assay: Antifungal activity against Trichoderma koningii assessed as radial growth at 5% after 72 hrs by poison food technique of Flack relative to control; assay type: functional; method in brief: as §1
Trichoderma hamatum [26] = assay: Antifungal activity against Trichoderma hamatum assessed as radial growth at 5% after 48 hrs by poison food technique of Flack relative to control; assay type: functional; method in brief: as §1
Aspergillus niger [27] = assay: Antifungal activity against Aspergillus niger assessed as radial growth at 3% after 72 hrs by poison food technique of Flack relative to control; assay type: functional
Aspergillus niger [28] = assay: Antifungal activity against Aspergillus niger assessed as radial growth at 1% after 72 hrs by poison food technique of Flack relative to control; assay type: functional
Trichoderma koningii [29] = assay: Antifungal activity against Trichoderma koningii assessed as radial growth at 3% after 48 hrs by poison food technique of Flack relative to control; assay type: functional; method in brief: as §1
Trichoderma koningii [30] = assay: Antifungal activity against Trichoderma koningii assessed as radial growth at 3% after 24 hrs by poison food technique of Flack relative to control; assay type: functional; method in brief: as §1
Trichoderma hamatum [31] = assay: Antifungal activity against Trichoderma hamatum assessed as radial growth at 0.5% after 72 hrs by poison food technique of Flack relative to control; assay type: functional
Trichoderma koningii [32] = assay: Antifungal activity against Trichoderma koningii assessed as radial growth at 5% after 48 hrs by poison food technique of Flack relative to control; assay type: functional; method in brief: as §1
Trichoderma hamatum [33] = assay: Antifungal activity against Trichoderma hamatum assessed as radial growth at 0.5% after 48 hrs by poison food technique of Flack relative to control; assay type: functional
Aspergillus niger [34] = assay: Antifungal activity against Aspergillus niger assessed as radial growth at 0.5% after 72 hrs by poison food technique of Flack relative to control; assay type: functional
Aspergillus niger [35] = assay: Antifungal activity against Aspergillus niger assessed as radial growth at 7% after 24 hrs by poison food technique of Flack relative to control; assay type: functional
Trichoderma hamatum [36] = assay: Antifungal activity against Trichoderma hamatum; assay type: functional
Trichoderma koningii [37] = assay: Antifungal activity against Trichoderma koningii assessed as radial growth at 1% after 24 hrs by poison food technique of Flack relative to control; assay type: functional; method in brief: as §1
Trichoderma koningii [38] = assay: Antifungal activity against Trichoderma koningii assessed as radial growth at 0.5% after 24 hrs by poison food technique of Flack relative to control; assay type: functional; method in brief: as §1
Trichoderma koningii [39] = assay: Antifungal activity against Trichoderma koningii assessed as radial growth at 1% after 48 hrs by poison food technique of Flack relative to control; assay type: functional; method in brief: as §1
Trichoderma hamatum [40] = assay: Antifungal activity against Trichoderma hamatum assessed as radial growth at 1% after 48 hrs by poison food technique of Flack relative to control; assay type: functional
Trichoderma hamatum [41] = assay: Antifungal activity against Trichoderma hamatum assessed as radial growth at 5% after 24 hrs by poison food technique of Flack relative to control; assay type: functional; method in brief: as §1
Trichoderma koningii [42] = assay: Antifungal activity against Trichoderma koningii assessed as radial growth at 5% after 24 hrs by poison food technique of Flack relative to control; assay type: functional; method in brief: as §1
Trichoderma koningii [43] = assay: Antifungal activity against Trichoderma koningii assessed as radial growth at 7% after 72 hrs by poison food technique of Flack relative to control; assay type: functional; method in brief: as §1
Trichoderma hamatum [44] = assay: Antifungal activity against Trichoderma hamatum assessed as radial growth at 7% after 72 hrs by poison food technique of Flack relative to control; assay type: functional; method in brief: as §1

CCOC(=O)C1=C(C)NC(=O)NC1c1ccc(N(C)C)cc1 (centres undefined)
inhibition (INH) (Aspergillus niger [1]): 100% | inhibition (INH) (Aspergillus niger [2]): 75% | inhibition (INH) (Trichoderma hamatum [3]): 0% | inhibition (INH) (Aspergillus niger [4]): 42.85% | inhibition (INH) (Trichoderma hamatum [5]): 96.38% | inhibition (INH) (Trichoderma koningii [6]): 48.29% | inhibition (INH) (Trichoderma hamatum [7]): 100% | inhibition (INH) (Trichoderma hamatum [8]): 0% | MIC (Trichoderma koningii [9]): 0.025 µg/mL (≈ 0.0824 µM) | inhibition (INH) (Trichoderma hamatum [10]): 73.04% | inhibition (INH) (Trichoderma hamatum [11]): 75.31% | inhibition (INH) (Trichoderma koningii [12]): 9.67% | inhibition (INH) (Trichoderma koningii [13]): 45.53% | inhibition (INH) (Aspergillus niger [14]): 47.25% | inhibition (INH) (Aspergillus niger [15]): 88.42% | inhibition (INH) (Trichoderma hamatum [16]): 77.38% | inhibition (INH) (Trichoderma koningii [17]): 59.58% | inhibition (INH) (Aspergillus niger [18]): 100% | inhibition (INH) (Trichoderma koningii [19]): 87.09% | inhibition (INH) (Trichoderma hamatum [20]): 0% | inhibition (INH) (Aspergillus niger [21]): 38.28% | inhibition (INH) (Aspergillus niger [22]): 87.5% | Activity (Trichoderma hamatum [23]): Active | inhibition (INH) (Aspergillus niger [24]): 100% | inhibition (INH) (Trichoderma koningii [25]): 79.15% | inhibition (INH) (Trichoderma hamatum [26]): 93.38% | inhibition (INH) (Aspergillus niger [27]): 74.11% | inhibition (INH) (Aspergillus niger [28]): 46.4% | inhibition (INH) (Trichoderma koningii [29]): 64.51% | inhibition (INH) (Trichoderma koningii [30]): 84% | inhibition (INH) (Trichoderma hamatum [31]): 0% | inhibition (INH) (Trichoderma koningii [32]): 87.09% | inhibition (INH) (Trichoderma hamatum [33]): 0% | inhibition (INH) (Aspergillus niger [34]): 35.69% | inhibition (INH) (Aspergillus niger [35]): 100% | MIC (Trichoderma hamatum [36]): 0.025 µg/mL (≈ 0.0824 µM) | inhibition (INH) (Trichoderma koningii [37]): 9.36% | inhibition (INH) (Trichoderma koningii [38]): 4% | inhibition (INH) (Trichoderma koningii [39]): 48.38% | inhibition (INH) (Trichoderma hamatum [40]): 0% | inhibition (INH) (Trichoderma hamatum [41]): 84.2% | inhibition (INH) (Trichoderma koningii [42]): 100% | inhibition (INH) (Trichoderma koningii [43]): 80% | inhibition (INH) (Trichoderma hamatum [44]): 93.82%
